Test system: Chinese patients with advanced and/or metastatic cancers
Experiment: Safety and tolerability
Format: in vivo, human
In short: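 Safety set: all patients with ≥ 1 dose. Patient-reported AEs were collected during treatment; chemistry, hematology and urinalysis were done at protocol time points. Laboratory and non-laboratory AEs were graded by CTCAE v4.0 and summarized by cohort.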

CCN1CCN(Cc2ccc(Nc3ncc(F)c(-c4cc(F)c5nc(C)n(C(C)C)c5c4)n3)nc2)CC1 [abemaciclib]
Vomiting TEAE (Grade 3, 200 mg (n = 13)): 0 n (%)
Anemia TEAE (Grade 3, Total (n = 25)): 2 (8.0) n (%)
Blood bilirubin increased TEAE (Grade 3, Total (n = 25)): 1 (4.0) n (%)
Diarrhea TEAE (Grade 3, Total (n = 25)): 4 (16.0) n (%)
Hyponatraemia TEAE (Grade 3, Total (n = 25)): 2 (8.0) n (%)
Leukopenia (white blood cell count decreased) TEAE (Grade 3, Total (n = 25)): 3 (12.0) n (%)
Lung infection TEAE (Grade 3, Total (n = 25)): 1 (4.0) n (%)
Malaise TEAE (Grade 3, Total (n = 25)): 1 (4.0) n (%)
Muscular weakness TEAE (Grade 3, Total (n = 25)): 1 (4.0) n (%)
Neutropenia (neutrophil count decreased) TEAE (Grade 3, Total (n = 25)): 8 (32.0) n (%)
Patients with ≥ 1 TEAE of Grade ≥ 3 (Grade 3, Total (n = 25)): 14 (56.0) n (%)
Thrombocytopenia (platelet count decreased) TEAE (Grade 3, Total (n = 25)): 5 (20.0) n (%)
Vomiting TEAE (Grade 3, Total (n = 25)): 0 n (%)
Anemia TEAE (Grade 4, 150 mg (n = 12)): 0 n (%)
Blood bilirubin increased TEAE (Grade 4, 150 mg (n = 12)): 0 n (%)
Diarrhea TEAE (Grade 4, 150 mg (n = 12)): 0 n (%)
Embolism TEAE (Grade 4, 150 mg (n = 12)): 0 n (%)
Hyponatraemia TEAE (Grade 4, 150 mg (n = 12)): 0 n (%)
Leukopenia (white blood cell count decreased) TEAE (Grade 4, 150 mg (n = 12)): 0 n (%)
Lung infection TEAE (Grade 4, 150 mg (n = 12)): 0 n (%)
Malaise TEAE (Grade 4, 150 mg (n = 12)): 0 n (%)
Muscular weakness TEAE (Grade 4, 150 mg (n = 12)): 0 n (%)
Neutropenia (neutrophil count decreased) TEAE (Grade 4, 150 mg (n = 12)): 0 n (%)
Patients with ≥ 1 TEAE of Grade ≥ 3 (Grade 4, 150 mg (n = 12)): 1 (8.3) n (%)
Thrombocytopenia (platelet count decreased) TEAE (Grade 4, 150 mg (n = 12)): 1 (8.3) n (%)
Vomiting TEAE (Grade 4, 150 mg (n = 12)): 1 (8.3) n (%)
Anemia TEAE (Grade 4, 200 mg (n = 13)): 0 n (%)
Blood bilirubin increased TEAE (Grade 4, 200 mg (n = 13)): 0 n (%)
Diarrhea TEAE (Grade 4, 200 mg (n = 13)): 0 n (%)
Embolism TEAE (Grade 4, 200 mg (n = 13)): 3 (23.1) n (%)
Hyponatraemia TEAE (Grade 4, 200 mg (n = 13)): 0 n (%)
Leukopenia (white blood cell count decreased) TEAE (Grade 4, 200 mg (n = 13)): 0 n (%)
Lung infection TEAE (Grade 4, 200 mg (n = 13)): 0 n (%)
Malaise TEAE (Grade 4, 200 mg (n = 13)): 0 n (%)
Muscular weakness TEAE (Grade 4, 200 mg (n = 13)): 0 n (%)
Neutropenia (neutrophil count decreased) TEAE (Grade 4, 200 mg (n = 13)): 0 n (%)
Patients with ≥ 1 TEAE of Grade ≥ 3 (Grade 4, 200 mg (n = 13)): 3 (23.1) n (%)
Thrombocytopenia (platelet count decreased) TEAE (Grade 4, 200 mg (n = 13)): 0 n (%)
Vomiting TEAE (Grade 4, 200 mg (n = 13)): 0 n (%)
Anemia TEAE (Grade 4, Total (n = 25)): 0 n (%)
Blood bilirubin increased TEAE (Grade 4, Total (n = 25)): 0 n (%)
Diarrhea TEAE (Grade 4, Total (n = 25)): 0 n (%)
Hyponatraemia TEAE (Grade 4, Total (n = 25)): 0 n (%)
Leukopenia (white blood cell count decreased) TEAE (Grade 4, Total (n = 25)): 0 n (%)
Lung infection TEAE (Grade 4, Total (n = 25)): 0 n (%)
Malaise TEAE (Grade 4, Total (n = 25)): 0 n (%)
Muscular weakness TEAE (Grade 4, Total (n = 25)): 0 n (%)
Neutropenia (neutrophil count decreased) TEAE (Grade 4, Total (n = 25)): 0 n (%)
Patients with ≥ 1 TEAE of Grade ≥ 3 (Grade 4, Total (n = 25)): 4 (16.0) n (%)
Thrombocytopenia (platelet count decreased) TEAE (Grade 4, Total (n = 25)): 1 (4.0) n (%)
Vomiting TEAE (Grade 4, Total (n = 25)): 1 (4.0) n (%)
Alanine aminotransferase increased, TEAE any grade (Total (n = 25)): 7 (28.0) n (%)
Anemia, TEAE any grade (Total (n = 25)): 12 (48.0) n (%)
Bilirubin increased, TEAE any grade (Total (n = 25)): 5 (20.0) n (%)
Blood creatinine increased, TEAE any grade (Total (n = 25)): 14 (56.0) n (%)
Cough, TEAE any grade (Total (n = 25)): 8 (32.0) n (%)
Decreased appetite, TEAE any grade (Total (n = 25)): 15 (60.0) n (%)
Diarrhea, TEAE any grade (Total (n = 25)): 20 (80.0) n (%)
Leukopenia (white blood cell count decreased), TEAE any grade (Total (n = 25)): 16 (64.0) n (%)
Localized edema, TEAE any grade (Total (n = 25)): 5 (20.0) n (%)
Malaise, TEAE any grade (Total (n = 25)): 13 (52.0) n (%)
Nausea, TEAE any grade (Total (n = 25)): 9 (36.0) n (%)
Neutropenia (neutrophil count decreased), TEAE any grade (Total (n = 25)): 19 (76.0) n (%)
Patients with ≥ 1 TEAE (any grade) (Total (n = 25)): 25 (100.0) n (%)
Thrombocytopenia (platelet count decreased), TEAE any grade (Total (n = 25)): 11 (44.0) n (%)
Vomiting, TEAE any grade (Total (n = 25)): 8 (32.0) n (%)
Discontinuation of study treatment due to diarrhea or neutropenia (all treated patients): No patient discontinued
ECG data or vital signs findings (all treated patients): No clinically meaningful findings
Febrile neutropenia (all treated patients): No febrile neutropenia was reported
Diarrhea Grade 4 or 5 (all treated patients (n = 25)): not reported
Diarrhea of Grade 3 (all treated patients (n = 25)): 4 patients
Patients reporting at least one TEAE of any grade (all treated patients (n = 25)): 100%
Patients who died on treatment due to AE (respiratory failure) (all treated patients (n = 25)): 4.0%
Patients who discontinued treatment due to AEs (all treated patients (n = 25)): 16%
Patients with TEAE of Grade 4 in severity (all treated patients (n = 25)): 16.0%
Thrombocytopenia TEAE of Grade ≥ 3 (all treated patients (n = 25)): 24%
Neutropenia TEAE of Grade ≥ 3 (all treated patients (n = 25), all Grade 3): 32%
Patients reporting serious adverse events (SAEs) (in total (n = 25)): 24.0%
Patients with 3 or more episodes of diarrhea (of the 20 patients experiencing diarrhea): 7 patients
